Test results from ChEMBL document CHEMBL2331108, “Synthesis and biological evaluation of a new series of hexahydro-2H-pyrano[3,2-c]quinolines as novel selective σ1 receptor ligands” (J Med Chem, 2013).

What was measured:
[1] = Displacement of [3H]-Di-o-tolyguanidine from guinea pig sigma2 receptor after 120 mins by liquid scintillation counting analysis; set-up: species or system Cavia porcellus
[2] = target: 5-hydroxytryptamine receptor 2B (Homo sapiens, UniProt P41595); assay: Binding affinity to human 5-HT2B receptor
HepG2 [3] = assay: Cytotoxicity against human HepG2 cells up to 100 uM by MTT assay; assay type: cell-based
[4] = target: Sigma non-opioid intracellular receptor 1 (Homo sapiens, UniProt Q99720); assay: Displacement of [3H]-(+)-pentazocine from human sigma1 receptor transfected in HEK293 cells after 120 mins by liquid scintillation counting analysis; assay type: cell-based
HepG2 [5] = assay: Cytotoxicity against human HepG2 cells up to 100 uM by neutral red uptake assay; assay type: cell-based
Liver microsomes [6] = assay: Intrinsic clearance in human liver microsomes assessed per milligram of protein; assay type: ADME, Microsome
Salmonella typhimurium = assay: Genotoxicity in Salmonella typhimurium by Ames test; assay type: toxicity, organism-based; conditions: salmonella enterica subsp. enterica serovar typhimurium
Cytochrome P450 2C19 = Cytochrome P450 2C19 (Homo sapiens, UniProt P33261); assay: Inhibition of human recombinant CYP2C19; assay type: ADME
Cytochrome P450 2C9 = Cytochrome P450 2C9 (Homo sapiens, UniProt P11712); assay: Inhibition of human recombinant CYP2C9; assay type: ADME
Cytochrome P450 2D6 = Cytochrome P450 2D6 (Homo sapiens, UniProt P10635); assay: Inhibition of human recombinant CYP2D6; assay type: ADME
Liver microsomes [7] = assay: Intrinsic clearance in rat liver microsomes assessed per milligram of protein; assay type: ADME, Microsome
Mus musculus [8] = assay: Antinociceptive activity in CD1 mouse assessed as inhibition of formalin-induced pain at 40 mg/kg, ip administered 15 mins before formalin-challenge measured after 15 to 30 mins; assay type: functional; conditions: route intraperitoneal
Procedure, shortened: (§1)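 Male CD1 mice, 6–8 weeks old (n = 8–12 per group), were dosed ip at 10 mL/kg in 0.5% HPMC vehicle. 15 min later, 20 μL of 2.5% formalin (0.92% formaldehyde) was injected into the right hind paw, midplantar. Licking/biting time was scored 0–5 min (phase I) and 15–30 min (phase II).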

Mus musculus [9] = assay: Antinociceptive activity in CD1 mouse assessed as inhibition of formalin-induced pain at 80 mg/kg, ip administered 15 mins before formalin-challenge measured after 15 to 30 mins; assay type: functional; conditions: route intraperitoneal; procedure, shortened: as §1
Liver = assay: Intrinsic clearance in mouse liver microsomes assessed per milligram of protein; assay type: ADME, Microsome
[10] = Dissociation constant, pKa of the compound; assay type: physicochemical
Procedure, shortened: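 pKa measured experimentally by pH-metric titration on an automated GlpKa instrument.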

[11] = target: Voltage-gated inwardly rectifying potassium channel KCNH2 (Homo sapiens, UniProt Q12809); assay: Binding affinity to human ERG channel by patch clamp assay
Cytochrome P450 1A2 = target: T1, Cytochrome P450 1A2 (Homo sapiens, UniProt P05177); assay: Inhibition of human recombinant CYP1A2; assay type: ADME
T1 sequence (P05177 whole entry): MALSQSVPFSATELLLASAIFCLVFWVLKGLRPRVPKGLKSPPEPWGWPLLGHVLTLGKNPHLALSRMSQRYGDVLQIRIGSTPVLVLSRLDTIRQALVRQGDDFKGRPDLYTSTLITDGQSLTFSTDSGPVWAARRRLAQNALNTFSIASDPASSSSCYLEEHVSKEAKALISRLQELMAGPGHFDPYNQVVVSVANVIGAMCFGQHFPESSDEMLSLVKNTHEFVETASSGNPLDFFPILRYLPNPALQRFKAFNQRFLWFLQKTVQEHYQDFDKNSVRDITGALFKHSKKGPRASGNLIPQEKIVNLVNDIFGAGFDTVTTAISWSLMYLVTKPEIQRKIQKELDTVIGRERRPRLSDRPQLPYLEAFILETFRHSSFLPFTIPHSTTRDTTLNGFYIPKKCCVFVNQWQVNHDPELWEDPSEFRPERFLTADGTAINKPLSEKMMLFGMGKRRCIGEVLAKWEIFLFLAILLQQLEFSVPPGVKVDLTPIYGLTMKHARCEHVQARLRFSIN

Mus musculus [12] = assay: Antinociceptive activity in CD1 mouse assessed as inhibition of capsaicin-induced mechanical hypersensitivity at 80 mg/kg, po administered 30 mins before capsaicin-challenge measured after 15 mins; assay type: functional
Cytochrome P450 3A4 = Cytochrome P450 3A4 (Homo sapiens, UniProt P08684); assay: Inhibition of human recombinant CYP3A4; assay type: ADME
[13] = Kinetic solubility of the compound; assay type: physicochemical; conditions: read-out: Kinetic_solubility
Procedure, shortened: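 Kinetic solubility: compound solution at 1% DMSO in phosphate buffer, pH 7.4, quantified by HPLC.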

Mus musculus [14] = assay: Antinociceptive activity in ip dosed CD1 mouse assessed as inhibition of formalin-induced pain administered 15 mins before formalin-challenge measured after 15 to 30 mins; assay type: functional, organism-based; procedure, shortened: as §1

Sequence of Sigma non-opioid intracellular receptor 1 (Q99720 whole entry): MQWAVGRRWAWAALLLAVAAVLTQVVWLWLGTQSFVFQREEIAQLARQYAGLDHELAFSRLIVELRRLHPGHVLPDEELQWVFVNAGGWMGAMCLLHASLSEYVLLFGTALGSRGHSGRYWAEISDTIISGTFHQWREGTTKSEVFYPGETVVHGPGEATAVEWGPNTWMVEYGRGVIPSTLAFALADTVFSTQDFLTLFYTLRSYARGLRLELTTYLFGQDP
Sequence of 5-hydroxytryptamine receptor 2B (P41595 whole entry): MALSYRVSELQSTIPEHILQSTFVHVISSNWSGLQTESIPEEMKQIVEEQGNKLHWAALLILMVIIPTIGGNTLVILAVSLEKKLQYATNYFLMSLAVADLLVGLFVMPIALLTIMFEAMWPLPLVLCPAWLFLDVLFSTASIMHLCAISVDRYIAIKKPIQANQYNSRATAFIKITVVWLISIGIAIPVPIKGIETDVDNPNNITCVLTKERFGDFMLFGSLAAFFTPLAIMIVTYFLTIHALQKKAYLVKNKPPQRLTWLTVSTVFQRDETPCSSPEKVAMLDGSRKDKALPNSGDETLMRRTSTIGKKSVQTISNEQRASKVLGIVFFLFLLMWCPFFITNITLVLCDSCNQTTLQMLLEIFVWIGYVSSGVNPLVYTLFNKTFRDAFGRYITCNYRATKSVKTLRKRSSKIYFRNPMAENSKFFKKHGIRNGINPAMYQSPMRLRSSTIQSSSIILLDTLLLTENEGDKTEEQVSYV
Sequence of Cytochrome P450 2C9 (P11712 whole entry): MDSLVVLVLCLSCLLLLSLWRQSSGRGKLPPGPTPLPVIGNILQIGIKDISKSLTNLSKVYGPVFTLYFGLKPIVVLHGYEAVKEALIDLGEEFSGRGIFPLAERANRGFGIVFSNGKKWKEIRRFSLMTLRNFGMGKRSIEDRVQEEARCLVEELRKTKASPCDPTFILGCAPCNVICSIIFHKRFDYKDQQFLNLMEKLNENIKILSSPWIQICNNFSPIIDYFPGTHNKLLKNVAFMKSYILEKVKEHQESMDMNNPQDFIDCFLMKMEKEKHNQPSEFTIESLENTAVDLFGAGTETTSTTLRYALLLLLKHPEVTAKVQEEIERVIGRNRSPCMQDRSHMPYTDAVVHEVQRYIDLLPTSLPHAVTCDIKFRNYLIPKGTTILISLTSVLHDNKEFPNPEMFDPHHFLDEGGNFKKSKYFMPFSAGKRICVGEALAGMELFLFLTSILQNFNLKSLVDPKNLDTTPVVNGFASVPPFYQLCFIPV
Sequence of Cytochrome P450 3A4 (P08684 whole entry): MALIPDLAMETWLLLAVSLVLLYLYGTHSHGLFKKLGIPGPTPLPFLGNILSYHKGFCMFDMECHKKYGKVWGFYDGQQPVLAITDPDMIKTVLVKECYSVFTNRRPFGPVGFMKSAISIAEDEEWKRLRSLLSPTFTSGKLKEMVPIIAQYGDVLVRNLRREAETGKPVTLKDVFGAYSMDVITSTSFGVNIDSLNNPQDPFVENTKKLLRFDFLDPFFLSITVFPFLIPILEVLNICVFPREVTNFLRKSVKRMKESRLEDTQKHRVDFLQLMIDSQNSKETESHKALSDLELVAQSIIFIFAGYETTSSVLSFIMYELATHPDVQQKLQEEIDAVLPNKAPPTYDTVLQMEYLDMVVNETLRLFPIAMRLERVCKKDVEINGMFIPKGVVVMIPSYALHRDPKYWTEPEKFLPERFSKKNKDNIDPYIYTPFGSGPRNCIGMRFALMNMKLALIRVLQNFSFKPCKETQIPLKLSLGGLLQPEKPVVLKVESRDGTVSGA
Sequence of Cytochrome P450 2C19 (P33261 whole entry): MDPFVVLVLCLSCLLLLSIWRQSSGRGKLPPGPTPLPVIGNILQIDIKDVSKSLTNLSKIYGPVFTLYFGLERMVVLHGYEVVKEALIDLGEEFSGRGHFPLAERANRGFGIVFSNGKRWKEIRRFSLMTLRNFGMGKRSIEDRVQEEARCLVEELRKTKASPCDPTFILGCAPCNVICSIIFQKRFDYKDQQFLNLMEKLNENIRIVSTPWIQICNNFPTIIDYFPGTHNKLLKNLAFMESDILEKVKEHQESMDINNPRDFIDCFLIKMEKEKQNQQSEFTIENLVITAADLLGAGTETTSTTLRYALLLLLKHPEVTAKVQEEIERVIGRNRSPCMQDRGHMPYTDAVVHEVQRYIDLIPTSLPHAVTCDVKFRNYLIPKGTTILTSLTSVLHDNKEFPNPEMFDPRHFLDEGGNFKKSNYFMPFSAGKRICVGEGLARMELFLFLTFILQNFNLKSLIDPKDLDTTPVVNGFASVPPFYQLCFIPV
Sequence of Cytochrome P450 2D6 (P10635 whole entry): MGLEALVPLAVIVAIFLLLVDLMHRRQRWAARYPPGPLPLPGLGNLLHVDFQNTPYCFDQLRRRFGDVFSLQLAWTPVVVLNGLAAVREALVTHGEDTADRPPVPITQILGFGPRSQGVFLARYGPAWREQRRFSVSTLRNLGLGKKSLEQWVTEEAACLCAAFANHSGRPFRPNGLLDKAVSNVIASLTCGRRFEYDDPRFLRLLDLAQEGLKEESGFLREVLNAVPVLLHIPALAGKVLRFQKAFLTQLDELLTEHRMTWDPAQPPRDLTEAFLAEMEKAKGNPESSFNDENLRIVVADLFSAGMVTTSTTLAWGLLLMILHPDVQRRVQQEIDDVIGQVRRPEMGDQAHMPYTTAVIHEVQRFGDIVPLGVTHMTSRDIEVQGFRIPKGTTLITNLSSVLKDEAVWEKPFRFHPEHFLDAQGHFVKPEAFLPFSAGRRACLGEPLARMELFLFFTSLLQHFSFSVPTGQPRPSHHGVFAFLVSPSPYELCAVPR
Sequence of Voltage-gated inwardly rectifying potassium channel KCNH2 (Q12809 whole entry): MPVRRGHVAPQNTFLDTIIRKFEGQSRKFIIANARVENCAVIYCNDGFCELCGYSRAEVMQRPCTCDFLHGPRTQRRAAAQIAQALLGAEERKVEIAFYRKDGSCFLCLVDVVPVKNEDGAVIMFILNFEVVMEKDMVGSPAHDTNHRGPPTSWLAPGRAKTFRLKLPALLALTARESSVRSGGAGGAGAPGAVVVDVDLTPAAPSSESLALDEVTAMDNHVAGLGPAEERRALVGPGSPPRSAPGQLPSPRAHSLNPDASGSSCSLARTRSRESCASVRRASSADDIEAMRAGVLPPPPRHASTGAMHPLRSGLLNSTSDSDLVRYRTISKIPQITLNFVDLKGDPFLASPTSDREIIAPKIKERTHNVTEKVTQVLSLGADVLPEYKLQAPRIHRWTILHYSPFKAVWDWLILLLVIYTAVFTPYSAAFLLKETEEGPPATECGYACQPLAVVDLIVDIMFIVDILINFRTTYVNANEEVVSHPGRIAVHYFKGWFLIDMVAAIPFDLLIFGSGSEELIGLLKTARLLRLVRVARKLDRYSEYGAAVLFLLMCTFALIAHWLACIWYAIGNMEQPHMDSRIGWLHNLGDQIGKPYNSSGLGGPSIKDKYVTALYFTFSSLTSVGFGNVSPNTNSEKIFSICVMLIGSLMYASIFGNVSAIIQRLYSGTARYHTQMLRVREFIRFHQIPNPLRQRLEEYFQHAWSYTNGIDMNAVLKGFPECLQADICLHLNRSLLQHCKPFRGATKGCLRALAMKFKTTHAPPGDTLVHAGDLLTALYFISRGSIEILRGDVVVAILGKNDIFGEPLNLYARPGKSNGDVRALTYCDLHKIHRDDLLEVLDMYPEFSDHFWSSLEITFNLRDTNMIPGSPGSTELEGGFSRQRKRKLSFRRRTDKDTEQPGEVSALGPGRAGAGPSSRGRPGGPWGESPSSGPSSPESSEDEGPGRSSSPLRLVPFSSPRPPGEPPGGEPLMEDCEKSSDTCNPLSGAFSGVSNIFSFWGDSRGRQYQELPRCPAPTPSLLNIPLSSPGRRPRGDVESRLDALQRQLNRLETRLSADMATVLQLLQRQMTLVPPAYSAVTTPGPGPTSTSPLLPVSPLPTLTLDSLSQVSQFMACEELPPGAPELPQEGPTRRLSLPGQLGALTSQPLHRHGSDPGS

Row | Compound | Ki [1] | Ki [4] | other results
1 | Cc1cc(OCCN2CCOCC2)nn1-c1ccc2ccccc2c1 | 1000 nM | – | –
2 | CC(C)CCOc1ccc2c(c1)[C@H]1OCCC[C@H]1[C@@H](C1CCOCC1)N2 [listing 1 of 2 here] | 1000 nM | 30 nM | Ki [2]: 5300 nM; Activity (HepG2 [3]): Non-toxic; Activity (HepG2 [5]): Non-toxic; CLH (Liver microsomes [6]): 5 µL/min; Activity (Salmonella typhimurium): Non-toxic; IC50 (Cytochrome P450 2C19): > 5000 nM; IC50 (Cytochrome P450 2C9): > 5000 nM; IC50 (Cytochrome P450 2D6): > 5000 nM; CLH (Liver microsomes [7]): 21.7 µL/min; inhibition in vivo at 40 mg/kg (Mus musculus [8]): 40%; inhibition in vivo at 80 mg/kg (Mus musculus [9]): 81%; CLH (Liver): 15.1 µL/min; pKa [10]: 3.8; IC50 [11]: > 10000 nM; IC50 (Cytochrome P450 1A2): > 5000 nM; inhibition in vivo at 80 mg/kg (Mus musculus [12]): 63%; IC50 (Cytochrome P450 3A4): > 5000 nM
3 | CCCCCc1ccc2c(c1)[C@H]1OCCC[C@H]1[C@@H](C1CCCCC1)N2 | 1000 nM | 19 nM | solubility kinetic [13]: < 1 µM
4 | CCCCCc1ccc2c(c1)[C@@H]1OCCC[C@@H]1[C@H](C1CCCCC1)N2 | 1000 nM | > 1000 nM | –
5 | CC(C)CCOc1ccc2c(c1)[C@H]1OCCC[C@H]1[C@@H](C1CCCCC1)N2 | 1000 nM | 14 nM | solubility kinetic [13]: < 1 µM
6 | CC(C)CCOc1ccc2c(c1)[C@@H]1OCCC[C@@H]1[C@H](C1CCCCC1)N2 | 1000 nM | > 1000 nM | –
7 | CC(C)CCOc1ccc2c(c1)[C@@H]1OCCC[C@@H]1[C@H](C1CCOCC1)N2 | 1000 nM | > 1000 nM | –
8 | CC(C)CCOc1ccc2c(c1)[C@H]1OCCC[C@H]1[C@@H](C1CCOCC1)N2 [listing 2 of 2 here] | – | – | inhibition (Mus musculus [14]): Dose-dependent effect
9 | CCCCOc1ccc2c(c1)[C@H]1OCC[C@H]1[C@@H](C1CCCCC1)N2 (racemic) | 1000 nM | > 1000 nM | –
10 | CC(C)CCOc1ccc2c(c1)[C@H]1OCC[C@H]1[C@@H](C1CCCCC1)N2 (racemic) | 1000 nM | 108 nM | –
11 | CCCCCc1ccc2c(c1)[C@H]1OCCC[C@H]1[C@@H](C(CC)CC)N2 (racemic) | 1000 nM | 410 nM | –
12 | CCCCCc1ccc2c(c1)[C@H]1OCCC[C@H]1[C@@H](C1CCOCC1)N2 (racemic) | 1000 nM | 67 nM | –
13 | CCCCOc1ccc2c(c1)[C@H]1OCCC[C@H]1[C@@H](C1CC1)N2 (racemic) | 1000 nM | > 1000 nM | –
14 | CCCCOc1ccc2c(c1)[C@H]1OCCC[C@H]1[C@@H](c1ccccc1)N2 (racemic) | 1000 nM | > 1000 nM | –
15 | CC(C)CCOc1ccc2c(c1)[C@H]1OCCC[C@H]1[C@@H](C1CCCC1)N2 (racemic) | 1000 nM | 124 nM | –
16 | CC(C)CCOc1ccc2c(c1)[C@H]1OCCC[C@H]1[C@@H](C1CCOCC1)N2 (racemic) | – | 84 nM | –
17 | CC(C)CCOc1ccc2c(c1)[C@H]1OCCC[C@H]1[C@@H](C1CCNCC1)N2 (racemic) | 1000 nM | 536 nM | –
18 | CCN1CCC([C@H]2Nc3ccc(OCCC(C)C)cc3[C@H]3OCCC[C@H]32)CC1 (racemic) | 1000 nM | 317 nM | –
19 | CC(C)CCOc1ccc2c(c1)[C@H]1OCCC[C@H]1[C@@H](C1CCN(Cc3ccccc3)CC1)N2 (racemic) | 1000 nM | 15 nM | solubility kinetic [13]: < 1 µM
